Data published in ChEMBL document CHEMBL3271979, “Inhibition of solid tumors by nitrosoureas. 1. Lewis lung carcinoma” (1977).
Active and inactive are the calls of the source. No cut-off for these calls is given here.

Key:
Mus musculus [1] = test: Antitumor activity against mouse advanced Lewis lung carcinoma allografted in ip dosed BDF1 mouse assessed as disease cure administered as single dose on day 6 or 7 post-tumor implantation; assay type: functional, organism-based
In short: (§1)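 BDF1 mice (C57Blk/6 × DBA/2) implanted sc by trocar with Lewis lung tumor fragments of about 40 mg, taken only from bacteriologically sterile donor tumors. Mice bearing tumors of about 400 mg (day 6-7) were selected. Each received a single ip dose on day 7, at or below the LD10 in normal mice. Groups were of 10 mice. Tumor weight was taken from calipers as w = ab²/2, measured at least twice weekly. Matched non-tumor mice served as toxicity controls.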

[2] = Ratio of ED50 for antitumor activity against mouse L1210 cells allografted in ip dosed mouse to LD10 for mouse
Mus musculus [3] = test: Antitumor activity against mouse early Lewis lung carcinoma allografted in ip dosed BDF1 mouse administered as single dose on 1 or 2 days post-tumor implantation measured for 80 days post-drug treatment; assay type: functional, organism-based
In short: (§2)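 BDF1 mice implanted sc by trocar with ~40 mg Lewis lung fragments from sterile donor tumors. A single ip dose was given on day 1 or 2 after implant, in water or saline vehicle. Cures were scored in animals observed for at least 80 days after treatment. Drug-toxicity controls were matched non-tumor-bearing mice monitored for body weight and deaths.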

[4] = Antitumor activity against mouse advanced Lewis lung carcinoma allografted in ip dosed BDF1 mouse assessed as increase in host lifespan administered as single dose on day 6 or 7 post-tumor implantation; assay type: functional
In short: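 Advanced Lewis lung model: about 40 mg fragments implanted sc by trocar into BDF1 mice, and mice with tumors of about 400 mg (day 6-7) selected. Tumor weight from calipers, w = ab²/2. Agent given as one ip dose in distilled water or physiological saline. Nontumor-bearing mice received matching doses as toxicity controls.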

Mus musculus [5] = test: Antitumor activity against mouse advanced Lewis lung carcinoma allografted in ip dosed BDF1 mouse assessed as complete regression of established tumor administered as single dose on day 6 or 7 post-tumor implantation; assay type: functional, organism-based; in short: as §1
Mus musculus [6] = test: Antitumor activity against mouse advanced Lewis lung carcinoma allografted in BDF1 mouse assessed as disease cure at 32 mg/kg, ip administered as single dose on 7th day post-tumor implantation measured for 80 days post-drug treatment; assay type: functional, organism-based; design: dose 32 mg/kg; in short: as §1
Mus musculus [7] = test: Antitumor activity against mouse advanced Lewis lung carcinoma allografted in BDF1 mouse assessed as complete regression of established tumor at 32 mg/kg, ip administered as single dose on 7th day post-tumor implantation; assay type: functional, organism-based; design: dose 32 mg/kg
In short: (§3)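 BDF1 mice (C57Blk/6 × DBA/2) implanted sc by trocar with about 40 mg Lewis lung tumor fragments from bacteriologically sterile donors. Advanced-disease groups held tumors of about 400 mg by day 6-7, sized by caliper (w = ab²/2). Single ip injection on day 7, in water or saline vehicle, at or below the LD10 in normal mice. Tumors measured at least twice weekly.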

Mus musculus [8] = test: Antitumor activity against mouse early Lewis lung carcinoma allografted in ip dosed BDF1 mouse assessed as disease cure administered as single dose on 1 or 2 days post-tumor implantation measured for 80 days post-drug treatment; assay type: functional; in short: as §2
[9] = Antitumor activity against mouse advanced Lewis lung carcinoma allografted in BDF1 mouse assessed as increase in host life span at 32 mg/kg, ip administered as single dose on 7th day post-tumor implantation; assay type: functional; conditions: route intraperitoneal; in short: as §3
[10] = Antitumor activity against mouse advanced Lewis lung carcinoma allografted in BDF1 mouse assessed as increase in host life span at 36 mg/kg, ip administered as single dose on 7th day post-tumor implantation; assay type: functional; conditions: route intraperitoneal; in short: as §3
Mus musculus [11] = test: Antitumor activity against mouse advanced Lewis lung carcinoma allografted in BDF1 mouse assessed as disease cure at 36 mg/kg, ip administered as single dose on 7th day post-tumor implantation measured for 80 days post-drug treatment; assay type: functional, organism-based; design: dose 36 mg/kg; in short: as §1
Mus musculus [12] = test: Antitumor activity against mouse advanced Lewis lung carcinoma allografted in BDF1 mouse assessed as complete regression of established tumor at 36 mg/kg, ip administered as single dose on 7th day post-tumor implantation; assay type: functional, organism-based; design: dose 36 mg/kg; in short: as §1

SMILES | Activity (Mus musculus [1]) | ILS [4] [%] | inhibition (Mus musculus [5]) | other results
C[C@H]1S(=O)(=O)C[C@@H](NC(=O)N(CCCl)N=O)CS1(=O)=O | inactive | >25 | inactive | Ratio [2]: 0.6; Activity (Mus musculus [3]): inactive; Activity (Mus musculus [6]): inactive; inhibition (Mus musculus [7]): inactive; Activity (Mus musculus [8]): inactive; ILS at 32 mg/kg [9]: 10%
O=NN(CCF)C(=O)N[C@H]1CC[C@@H](C(=O)O)CC1 | – | <25 | inactive | –
CO[C@H]1CC[C@@H](NC(=O)N(CCCl)N=O)CC1 | – | – | – | Activity (Mus musculus [3]): inactive
O=NN(CCCl)C(=O)N[C@@H]1CCC[C@H](C(=O)O)C1 (relative stereo) | – | <25 | inactive | –
O=NN(CCF)C(=O)NC1CCSCC1 | inactive | >25 | inactive | ILS at 36 mg/kg [10]: 87%; Activity (Mus musculus [11]): inactive
O=NN(CCCl)C(=O)NC1CCCC1 | – | <25 | inactive | –
O=NN(CCCl)C(=O)NC1CCS(=O)(=O)C1 (stereo unspecified) | – | <25 | inactive | –
O=NN(CCCl)C(=O)NC1CC2CCC1C2 (stereo unspecified) | inactive | >25 | inactive | –
C[C@H]1CC[C@@H](NC(=O)N(CCCl)N=O)CC1 | – | <25 | inactive | –
O=NN(CCCl)C(=O)N[C@H]1CC[C@@H](NC(=O)N(CCCl)N=O)CC1 | – | <25 | inactive | –
CC(=O)O[C@H]1CC[C@H](NC(=O)N(CCF)N=O)CC1 | – | <25 | inactive | –
O=NN(CCCl)C(=O)NCCF | – | – | – | Activity (Mus musculus [6]): inactive; inhibition (Mus musculus [7]): inactive; ILS at 32 mg/kg [9]: 44%
CC(=O)O[C@H]1CC[C@H](NC(=O)N(CCCl)N=O)CC1 | inactive | >25 | inactive | ILS at 36 mg/kg [10]: 34%; inhibition (Mus musculus [12]): inactive; Activity (Mus musculus [11]): inactive
